Inconclusive results are not listed. Active and inactive are the calls of the source.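 Rule for the calls, unless noted: active = viability at or below 27.92% in each of two runs, the all-compound median minus 4 SD; inconclusive = no clear call, values can overlap the other calls; inactive = the rest.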
Legend:
[1] = OD615 S. cerevisiae growth inhibition, permissive medium, pilot counter-assay, permissive growth control for S. cerevisiae lifespan shortening project (AID 705;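 active = growth inhibition above 25% in both replicates, a cutoff set 3 SD above the mean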); conditions: OD615, 24 h, at 10 µM, stronger effect = higher value
In short: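 assay system = Saccharomyces cerevisiae strain carrying genetically modified DeaD replicative-lifespan system | technique = absorbance (optical density) at 615 nm | buffer or medium = permissive raffinose/galactose medium | timing = cells pre-grown 4 h, then 24 h compound exposure, 30 °C humidified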

[2] = Restrictive medium S. cerevisiae growth inhibition, OD615, pilot screen of yeast lifespan reduction project, restrictive growth control (AID 706;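 active = growth inhibition above a set limit, 3 SD over mean compound inhibition, in both replicates, cut at about 43% in these data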;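 note: modified DeaD lifespan yeast strain shifted to restrictive glucose medium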); conditions: OD615, 48 h, at 10 µM, stronger effect = higher value
In short: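 System: modified S. cerevisiae. Buffer or medium: CSMM-D glucose medium. Incubation: 4 h pre-growth plus 48 h compound exposure, 30 °C. Detection: absorbance (optical density) measured at 615 nm.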

[3] = viability gain of MRP-1-high H69AR cells under doxorubicin, pilot screen, MRP-1 activator project, CellTiter-Glo, duplicate (AID 807;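 active = viability increase at or above a cutoff of the median across tested compounds plus 3 SD, cut at about 8.5% in these data, passing the limit was not always enough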;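 note: compound pretreatment 18-22 h then 72 h combined with doxorubicin; 0% = doxorubicin alone and 100% = vehicle without doxorubicin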); conditions: H69AR viability with doxorubicin, CellTiter-Glo luminescence; at 10 µM; stronger effect = higher value
[4] = growth suppression of beta-catenin knockout HCT116, pilot screen, human colon tumor cells (AID 823;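 active = cell viability at or below a set limit in both duplicate runs, the limit being the all-compound median minus 4 SD, cut at about 23% in these data, passing the limit was not always enough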;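 note: 0% = wells killed by 20 µM Hyamine and 100% = untreated DMSO cell wells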); conditions: CellTiter-Glo, 60 h, at 10 µM, stronger effect = lower value
[5] = growth suppression of PTEN-deleted HCT116, pilot screen, cell-based, HCT116 clonal line, CellTiter-Glo (AID 824); conditions: 60 h, at 10 µM, stronger effect = lower value;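 note: 0% = 20 µM Hyamine control and 100% = vehicle cell control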
[6] = inhibitors of the yeast RAM network, pilot screen, dse1pr::URA3 reporter, 5-FOA selection (AID 869;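 active = inhibition over a set limit, the all-compound mean plus 3 SD, in both replicate runs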;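 note: 0% = DMSO wells with no growth and 100% = 10 µM 1-NA-PP1 with full growth; RAM network block rescues cells from 5-FOA so hits raise OD615 growth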); conditions: S. cerevisiae dse1pr::URA3 5-FOA growth, OD615, 2 d; at 10 µM; stronger effect = higher value; strain carries analog-sensitive mutant Cbk1 kinase
[7] = RAM signaling pathway blockade in yeast – S. cerevisiae, Pdr1DBD-CYC8 efflux-inhibited sensitized strain, primary screen (AID 1298;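 active = RAM network inhibition above 8.4% in each of two replicates, 3 SD over the compound average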;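 note: 0% = DMSO untreated cells without growth and 100% = 10 µM 1-NA-PP1 full growth; higher means more yeast growth rescued from 5-FOA killing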); conditions: S. cerevisiae cbk1-as DSE1-URA3 strain, 5-FOA growth OD615, 2 d; at 50 µM; stronger effect = higher value

O=C(Nc1c(F)c(F)c(F)c(F)c1F)C1CCCCC1
inactive: growth inhibition [1] -1.42% | growth inhibition [2] -6.55% | viability increase [3] -1.05% | viability [4] 80% | viability [5] 89.2% | inhibition [6] 0.88% | RAM network inhibition [7] 7.02%

CCN1CCN(C(C(=O)NC2CCCC2)c2ccc(Cl)cc2)CC1 (configuration not stated)
inactive: growth inhibition [1] -14.8% | growth inhibition [2] 0.47% | viability increase [3] -4.44% | viability [4] 93.9% | viability [5] 93.1% | inhibition [6] 1.02% | RAM network inhibition [7] 3.71%

O=C(Cn1c(N2CCN(c3ccccc3)CC2)nc2ccccc21)c1ccccc1
inactive: growth inhibition [1] -10.3% | growth inhibition [2] -9.96% | viability increase [3] -3.76% | viability [4] 84.3% | viability [5] 93.6% | inhibition [6] 2.6% | RAM network inhibition [7] 4.62%

CC(=O)N1CCN(CCN=CC2=C(O)CC(c3ccc(Cl)cc3)CC2=O)CC1 (configuration not stated)
inactive: growth inhibition [1] -8.45% | growth inhibition [2] -3.19% | viability increase [3] 1.98% | viability [4] 99.2% | viability [5] 101% | inhibition [6] 1.2% | RAM network inhibition [7] -0.17%

O=C1Nc2ccccc2C(O)(C(=O)NCc2ccco2)N1c1ccc(Cl)cc1 (configuration not stated)
inactive: growth inhibition [1] -7.58% | growth inhibition [2] -16.5% | viability increase [3] -4.11% | viability [4] 98.6% | viability [5] 94.5% | inhibition [6] 1.98% | RAM network inhibition [7] 4.83%

CC1CCN(CCCNC(=O)CN2CCN(Cc3ccc(Cl)cc3)C2=O)CC1
inactive: growth inhibition [1] -8.6% | growth inhibition [2] -8.52% | viability increase [3] -0.83% | viability [4] 90.8% | viability [5] 89.3% | inhibition [6] 2.27% | RAM network inhibition [7] 4.2%

O=C(COc1cc(=O)n2c(n1)SCCC2)c1ccccc1
inactive: growth inhibition [1] -6.77% | growth inhibition [2] -2.62% | viability increase [3] -1.08% | viability [4] 102% | viability [5] 92.7% | inhibition [6] 1.56% | RAM network inhibition [7] 1.89%

Cc1ccc2oc(=O)c3cc(C(=O)N4CCN(C(=O)c5ccco5)CC4)sc3c2c1
inactive: growth inhibition [1] -9.32% | growth inhibition [2] -1.79% | viability increase [3] -2.75% | viability [4] 102% | viability [5] 99.5% | inhibition [6] 2.8% | RAM network inhibition [7] 3.77%

CCCN(CCC)C(=O)COc1cc(=O)n(CC)c2ccccc12
inactive: growth inhibition [1] -17.4% | growth inhibition [2] -2.75% | viability increase [3] -1.75% | viability [4] 99.8% | viability [5] 89.3% | inhibition [6] 0.52% | RAM network inhibition [7] 0.9%

CCc1ccccc1NC(=O)c1cc(C2CC2)on1
inactive: growth inhibition [1] -12.1% | growth inhibition [2] 6.47% | viability increase [3] -0.65% | viability [4] 93.2% | viability [5] 91.8% | inhibition [6] 0.045% | RAM network inhibition [7] 3.34%

O=C(CSc1nc(-c2ccco2)cc(C(F)(F)F)n1)N1CCN(Cc2ccccc2)CC1
inactive: growth inhibition [1] -6.8% | growth inhibition [2] -13.4% | viability increase [3] -4.54% | viability [4] 86.8% | viability [5] 82.8% | inhibition [6] -0.555% | RAM network inhibition [7] 6.26%

CCCCNC(=O)Nc1ccc(Br)cn1
inactive: growth inhibition [1] -8.62% | growth inhibition [2] 4.73% | viability increase [3] -1.6% | viability [4] 97.6% | viability [5] 96% | inhibition [6] 0.485% | RAM network inhibition [7] 6.6%

COc1ccc(-c2nc(CS(=O)CC(=O)N3CCc4ccccc4C3)c(C)o2)cc1 (configuration not stated)
inactive: growth inhibition [1] 2.66% | growth inhibition [2] 32.7% | viability increase [3] -2.66% | viability [4] 85.6% | viability [5] 88.8% | inhibition [6] 1.13% | RAM network inhibition [7] 3.48%

OC(COc1cccc2ccccc12)CN1CCN(c2ccccn2)CC1 (configuration not stated)
inactive: growth inhibition [1] -5.36% | growth inhibition [2] 1.3% | viability increase [3] -2.34% | viability [4] 84.9% | viability [5] 81.7% | inhibition [6] 0.445% | RAM network inhibition [7] 2.59%

CCOc1ccc(OCC)c(S(=O)(=O)NCCCN2CCOCC2)c1
inactive: growth inhibition [1] -13.8% | growth inhibition [2] -12.2% | viability increase [3] -0.25% | viability [4] 99.8% | viability [5] 99% | inhibition [6] 0.535% | RAM network inhibition [7] 0.2%

Cc1nnc(SCC(=O)NC(C)c2ccccc2)[nH]c1=O (configuration not stated)
inactive: growth inhibition [1] -10.9% | growth inhibition [2] -9.25% | viability increase [3] -1.16% | viability [4] 101% | viability [5] 99.3% | inhibition [6] 4.54% | RAM network inhibition [7] 5.85%

Cc1ccc(-n2nnc3c(=O)n(Cc4cccc(C)c4)cnc32)cc1
inactive: growth inhibition [1] -5.14% | growth inhibition [2] -6.1% | viability increase [3] 1.15% | viability [4] 99.9% | viability [5] 93.7% | inhibition [6] 2.65% | RAM network inhibition [7] 1.34%

CC1CCN(S(=O)(=O)N2CCC(C(=O)N3CCC(N(C)CC4CCCO4)CC3)CC2)CC1 (configuration not stated)
inactive: growth inhibition [1] -0.85% | growth inhibition [2] -5.09% | viability increase [3] -1.16% | viability [4] 90.6% | viability [5] 95.3% | inhibition [6] 2.09% | RAM network inhibition [7] 0.73%

CCOC(=O)C1CCN(C(=O)CN(c2cccc(OC)c2)S(=O)(=O)c2ccccc2)CC1
inactive: growth inhibition [1] -4.73% | growth inhibition [2] -0.62% | viability increase [3] -3.2% | viability [4] 92.9% | viability [5] 87.2% | inhibition [6] -0.74% | RAM network inhibition [7] 1.79%

Cc1ccc(S(=O)(=O)N2CCCC(C(=O)N(Cc3cccs3)C3CC3)C2)cc1 (configuration not stated)
inactive: growth inhibition [1] -7.06% | growth inhibition [2] -14.9% | viability increase [3] -0.66% | viability [4] 61.3% | viability [5] 71.5% | inhibition [6] 0.39% | RAM network inhibition [7] 7.4%

CCC1Oc2ccc(C)cc2N(CC(=O)NCCc2ccc(OC)c(OC)c2)C1=O (configuration not stated)
inactive: growth inhibition [1] -6.91% | growth inhibition [2] 3.82% | viability increase [3] -0.77% | viability [4] 95.2% | viability [5] 92.4% | inhibition [6] 1.23% | RAM network inhibition [7] -0.46%

O=S(=O)(NCCN1CCCC1)c1cccc2cccnc12
inactive: growth inhibition [1] -4.34% | growth inhibition [2] 14.2% | viability increase [3] -2.62% | viability [4] 99.8% | viability [5] 92.9% | inhibition [6] 0.34% | RAM network inhibition [7] 5.38%

Cn1c(Cn2c(=O)sc3ccccc32)nnc1SCC(=O)NCc1ccco1
inactive: growth inhibition [1] 0.17% | growth inhibition [2] 8.09% | viability increase [3] -4.73% | viability [4] 109% | viability [5] 104% | inhibition [6] 1.93% | RAM network inhibition [7] 6.92%

Cn1c(=O)oc2cc(S(=O)(=O)N3CCC(N4CCCCC4)CC3)ccc21
inactive: growth inhibition [1] -15.8% | growth inhibition [2] -13.1% | viability increase [3] -1.67% | viability [4] 98.7% | viability [5] 93% | inhibition [6] -0.02% | RAM network inhibition [7] 1.06%

CC(=O)NC1(c2ccccc2)CCN(Cc2nnnn2C(C)(C)C)CC1
inactive: growth inhibition [1] -11.8% | growth inhibition [2] -17.9% | viability increase [3] -0.8% | viability [4] 102% | viability [5] 96% | inhibition [6] 3.53% | RAM network inhibition [7] 1.62%

CC(C)C(=O)N=c1sc2cc(F)cc(F)c2n1C
inactive: growth inhibition [1] -9.84% | growth inhibition [2] -0.65% | viability increase [3] -1.28% | viability [4] 94.1% | viability [5] 99% | inhibition [6] 0.01% | RAM network inhibition [7] 0.96%

O=C(NCCCNC(=O)c1cccs1)c1cccs1
inactive: growth inhibition [1] 3.77% | growth inhibition [2] -0.395% | viability increase [3] 0% | viability [4] 96.6% | viability [5] 108% | inhibition [6] 1.09% | RAM network inhibition [7] 5.26%

Cc1ccc(S(=O)(=O)Cc2ccc(C(=O)N3CCN(c4ccc(F)cc4)CC3)o2)cc1
active: viability [5] 23.3%
inactive: growth inhibition [1] -9.22% | growth inhibition [2] -15.2% | viability increase [3] -6.28% | viability [4] 33% | inhibition [6] 0.575% | RAM network inhibition [7] 4.81%

O=C(Cn1cc2c(n1)CCCC2)NCC1CCCO1 (configuration not stated)
inactive: growth inhibition [1] -2.07% | growth inhibition [2] 3.85% | viability increase [3] 0.41% | viability [4] 103% | viability [5] 95.9% | inhibition [6] 1.89% | RAM network inhibition [7] 4.01%

CCOC(=O)C1CCN(C(=O)c2cc3c(-c4ccc(OC)c(OC)c4)nn(C)c3s2)CC1
inactive: growth inhibition [1] -7.02% | growth inhibition [2] -7.66% | viability increase [3] -2.04% | viability [4] 107% | viability [5] 98.9% | inhibition [6] 0.595% | RAM network inhibition [7] 5.7%

COc1ccc(C2N3CC4(C)CN2CC(C)(C3)C4=O)cc1OC (configuration not stated)
inactive: growth inhibition [1] -1.15% | growth inhibition [2] 2.95% | viability increase [3] -0.5% | viability [4] 102% | viability [5] 103% | inhibition [6] 1.67% | RAM network inhibition [7] 0.11%

Cc1c(C(=O)NCc2ccccn2)sc2nc(-c3ccccc3)cn12
inactive: growth inhibition [1] 6.98% | growth inhibition [2] 13.1% | viability increase [3] 0.68% | viability [4] 112% | viability [5] 101% | inhibition [6] 0.91% | RAM network inhibition [7] 0.57%

O=C(CC1Sc2ccccc2NC1=O)Nc1cccc(C(=O)O)c1 (configuration not stated)
inactive: growth inhibition [1] 0.01% | growth inhibition [2] 8.77% | viability increase [3] -0.43% | viability [4] 101% | viability [5] 87% | inhibition [6] 1.14% | RAM network inhibition [7] 4.51%

O=C(O)CCCC(=O)N1CCN(c2nc(-c3ccccc3)c3ccccc3n2)CC1
inactive: growth inhibition [1] -9.64% | growth inhibition [2] -6.36% | viability increase [3] -1.22% | viability [4] 102% | viability [5] 93% | inhibition [6] 0.83% | RAM network inhibition [7] 4.79%

COc1ccc(CN2CCCCC2C(=O)Nc2ccc(OC)c(OC)c2)cc1OC (configuration not stated)
inactive: growth inhibition [1] -10.9% | growth inhibition [2] -12.6% | viability increase [3] -1.88% | viability [4] 95.8% | viability [5] 93.3% | inhibition [6] 0.01% | RAM network inhibition [7] 0.21%

Cc1c(NC(=O)C2CCN(S(=O)(=O)c3ccccc3)CC2)c(=O)n(-c2ccccc2)n1C
inactive: growth inhibition [1] -3.65% | growth inhibition [2] -4.28% | viability increase [3] -2.25% | viability [4] 96.5% | viability [5] 88.8% | inhibition [6] 1.45% | RAM network inhibition [7] 6.15%
